Here are results for twelve compounds from PMC10052233 (JACS Au, 2023).

In experiment [1] the target is T1, di-Zn-NDM-1 (Klebsiella pneumoniae, UniProt C7C422). As to the kind of experiment: 1H-15N TROSY-HSQC and 19F NMR titration of di-Zn-NDM-1 with inhibitors. The format is binding. As to conditions: di-Zn-NDM-1, 298 K.
Experiment [2] concerns the target T2, apo-NDM-1 (Klebsiella pneumoniae, UniProt C7C422). As to the kind of experiment: 1H-15N TROSY-HSQC and 19F NMR titration of apo-NDM-1 with inhibitors. As to conditions: apo-NDM-1, 298 K. The format is binding.
The target of experiment [3] is T1, di-Zn-NDM-1. Briefly: 19F NMR titration, dissociation constant with di-Zn-NDM-1. The format is binding. The method, boiled down: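 NDM-1 (residues 36−270) carrying a C-terminal His6 tag, expressed in E. coli BL21 (DE3) and purified by Ni2+-affinity and size-exclusion chromatography. di-Zn protein, 0.1−0.3 mM, titrated with test compound at ratios chosen so the protein was mostly bound. 19F spectra recorded at each ratio. Kd derived from titration of the residue Y229 signal.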

The target of experiment [4] is T2, apo-NDM-1. As to the kind of experiment: Thermal stability by circular dichroism, apo-NDM-1. As to conditions: CD, ellipticity at 208 nm; apo-NDM-1 alone 46.1 °C. Background: Circular dichroism is the unequal absorption of left and right circularly polarised light.
Experiment [5] addresses T1, di-Zn-NDM-1. As to the kind of experiment: Thermal stability by circular dichroism, di-Zn-NDM-1.

T2 sequence (C7C422 36-270): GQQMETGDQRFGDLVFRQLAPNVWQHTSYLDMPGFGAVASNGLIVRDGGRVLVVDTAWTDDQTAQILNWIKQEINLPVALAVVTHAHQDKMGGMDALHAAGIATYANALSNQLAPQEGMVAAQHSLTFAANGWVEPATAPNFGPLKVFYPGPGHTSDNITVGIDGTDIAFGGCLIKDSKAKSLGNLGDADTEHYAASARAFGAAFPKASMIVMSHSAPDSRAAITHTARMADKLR
T1 sequence (C7C422 36-270): as above

Consider `CC(CS)C(=O)O` (stereo not drawn) [3-mercaptoisobutyric acid], for which the “changes of 1H-15N TROSY-HSQC / 19F spectra upon titration” value is given as “large chemical shift changes” on di-Zn-NDM-1 [1] and “No changes” at apo-NDM-1 [2].
Consider `c1ccc(CN(Cc2ccccn2)Cc2ccccn2)nc1` [TPA, tris-picolylamine], for which the “changes of 1H-15N TROSY-HSQC / 19F spectra upon titration” value was “significant changes” at di-Zn-NDM-1 [1] and “only minute chemical shift changes” at apo-NDM-1 [2].
Take `O=C(O)c1cc[c]([Hg][Cl])cc1` [chloromercuribenzoic acid, 4-chloromercuribenzoic acid]: the “changes of 1H-15N TROSY-HSQC / 19F spectra upon titration” value at di-Zn-NDM-1 [1] and on apo-NDM-1 [2] was “almost all of the cross-peaks in the 2D TROSY-HSQC spectra disappear” throughout.
`N[C@@H](C(=O)N[C@@H]1C(=O)N2C(C(=O)O)=C(Cl)CS[C@H]12)c1ccccc1` [cefaclor]: the “changes of 1H-15N TROSY-HSQC / 19F spectra upon titration” value on di-Zn-NDM-1 [1] and on apo-NDM-1 [2] was “almost all of the cross-peaks in the 2D TROSY-HSQC spectra disappear” in each case.
With `O[C@@H](CS)[C@@H](O)CS` (racemic) [DTT, dithiothreitol], the “changes of 1H-15N TROSY-HSQC / 19F spectra upon titration” value is “large chemical shift changes” on di-Zn-NDM-1 [1] and “No changes” at apo-NDM-1 [2]. Further, the Kd (in general, a measure of binding affinity in units of concentration) at di-Zn-NDM-1 [3] was 30 µM.
For `O=c1c2ccccc2[se]n1-c1ccccc1` [ebselen], the “Tm of ebselen-bound apo-NDM-1” value at apo-NDM-1 [4] turned out to be 46.1 °C. Besides, the “changes of 1H-15N TROSY-HSQC / 19F spectra upon titration” value at di-Zn-NDM-1 [1] and at apo-NDM-1 [2] was “almost all of the cross-peaks in the 2D TROSY-HSQC spectra disappear” in each case. Further, the “Tm of ebselen-bound di-Zn-NDM-1” value on di-Zn-NDM-1 [5] (CD, ellipticity at 208 nm, di-Zn-NDM-1 alone 53.9 °C) was 48.4 °C. Further, on di-Zn-NDM-1 [5] (ebselen-bound di-Zn-NDM-1 vs di-Zn-NDM-1), the “Tm lower than that of di-Zn-NDM-1” value was “about 5.5 °C”.
As for `c1cnc2c(c1)ccc1cccnc12` [phenanthroline], the “changes of 1H-15N TROSY-HSQC / 19F spectra upon titration” value is recorded as “significant changes” on di-Zn-NDM-1 [1] and “only minute chemical shift changes” at apo-NDM-1 [2].
For the compound `O=C(O)c1cccc(C(=O)O)n1` [dipicolinic acid], the figures for the “changes of 1H-15N TROSY-HSQC / 19F spectra upon titration” value on di-Zn-NDM-1 [1] and on apo-NDM-1 [2] were “significant changes” and “only minute chemical shift changes”, respectively.
On to colloidal bismuth subcitrate [CBS], for which the “changes of 1H-15N TROSY-HSQC / 19F spectra upon titration” value at di-Zn-NDM-1 [1] is recorded as “no changes”; on apo-NDM-1 [2], “shifted significantly”.
For the compound `O=C(O)CNC(=O)C(CS)Cc1ccccc1` (stereo not drawn) [thiorphan], the figures for the “changes of 1H-15N TROSY-HSQC / 19F spectra upon titration” value at di-Zn-NDM-1 [1] and at apo-NDM-1 [2] were “large chemical shift changes” and “No changes”, respectively.
With `CC(S)C(=O)NCC(=O)O` (stereo not drawn) [tiopronin], the “changes of 1H-15N TROSY-HSQC / 19F spectra upon titration” value at di-Zn-NDM-1 [1] is recorded as “large chemical shift changes”; at apo-NDM-1 [2], “No changes”. In addition, at di-Zn-NDM-1 [3], binding was put at a Kd of 121 µM.
Turning to `OCC(S)CS` (stereo not drawn) [2,3-dimercapto-1-propanol], the “changes of 1H-15N TROSY-HSQC / 19F spectra upon titration” value at di-Zn-NDM-1 [1] is listed as “large chemical shift changes”; on apo-NDM-1 [2] it was “No changes”. The same compound had a Kd on di-Zn-NDM-1 [3] of 712 µM.
